Among the data in ChEMBL document CHEMBL2331374, “Novel leucine ureido derivatives as inhibitors of aminopeptidase N (APN)” (Bioorg Med Chem, 2013) are IC50 values, retold here.

Test [1] has as its target T1, Aminopeptidase N (Sus scrofa, UniProt P15145).
T1 sequence (P15145 whole entry): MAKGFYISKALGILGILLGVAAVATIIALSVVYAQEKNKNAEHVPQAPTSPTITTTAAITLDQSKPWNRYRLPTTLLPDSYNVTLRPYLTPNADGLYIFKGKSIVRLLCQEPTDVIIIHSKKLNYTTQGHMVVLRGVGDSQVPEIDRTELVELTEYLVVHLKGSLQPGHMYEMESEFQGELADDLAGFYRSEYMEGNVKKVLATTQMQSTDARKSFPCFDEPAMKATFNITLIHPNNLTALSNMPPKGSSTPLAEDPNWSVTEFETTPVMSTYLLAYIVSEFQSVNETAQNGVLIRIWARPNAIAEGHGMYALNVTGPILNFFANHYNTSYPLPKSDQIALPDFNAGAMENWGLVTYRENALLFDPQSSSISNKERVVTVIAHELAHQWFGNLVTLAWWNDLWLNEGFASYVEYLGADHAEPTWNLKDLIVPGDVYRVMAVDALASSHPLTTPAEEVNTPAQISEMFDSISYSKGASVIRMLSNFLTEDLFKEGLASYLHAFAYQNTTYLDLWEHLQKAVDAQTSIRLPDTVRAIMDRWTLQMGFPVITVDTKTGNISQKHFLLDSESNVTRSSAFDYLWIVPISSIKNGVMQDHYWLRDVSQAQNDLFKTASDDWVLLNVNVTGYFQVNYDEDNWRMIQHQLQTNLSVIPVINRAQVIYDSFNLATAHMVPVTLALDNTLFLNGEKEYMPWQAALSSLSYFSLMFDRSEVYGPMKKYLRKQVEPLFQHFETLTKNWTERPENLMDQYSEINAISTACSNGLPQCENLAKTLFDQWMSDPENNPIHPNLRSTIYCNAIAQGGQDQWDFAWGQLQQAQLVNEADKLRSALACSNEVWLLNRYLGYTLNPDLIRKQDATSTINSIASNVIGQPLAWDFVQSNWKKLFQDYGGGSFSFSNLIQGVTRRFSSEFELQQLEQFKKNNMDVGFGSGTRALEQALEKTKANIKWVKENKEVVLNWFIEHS
Nature of the test: Inhibition of pig microsomal aminopeptidase N using L-leu-p-nitroanilide as substrate incubated for 5 mins prior to substrate addition measured after 30 mins by spectrophotometric analysis. The gist of the method: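 Porcine kidney microsomal aminopeptidase in 50 mM PBS, pH 7.2. Compounds at various concentrations preincubated with enzyme 5 min at 37 °C, then L-leu-p-nitroanilide added and incubated 30 min at 37 °C. IC50 from triplicate experiments, mean ± SD.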

For test [2], the target named is Histone deacetylase 1/3/5/8 (Homo sapiens, UniProt Q13547+O15379+Q9UQL6+Q9BY41). Nature of the test: Inhibition of HDAC1/HDAC3/HDAC5/HDAC8 in human HeLa nuclear extract using Boc-Lys(acetyl)-AMC as substrate incubated for 5 mins prior to substrate measured after 30 mins by spectrophotometric analysis. The test is classed as protein assay.
Test [3] deals with Aminopeptidase N (Homo sapiens, UniProt P15144). Nature of the test: Inhibition of aminopeptidase N in human ES2 cells using L-leu-p-nitroanilide as substrate incubated for 5 mins prior to substrate addition measured after 30 mins by spectrophotometric analysis. The class given is cell-based. The gist of the method: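 Whole ES-2 cell suspension in PBS (1 × 10^5 cells/well) used as enzyme source. Compounds at various concentrations preincubated 5 min at 37 °C, then L-leu-p-nitroanilide added and incubated 30 min at 37 °C. IC50 from triplicate experiments, mean ± SD.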
Chain of Aminopeptidase N (Homo sapiens, UniProt P15144) (P15144 whole entry): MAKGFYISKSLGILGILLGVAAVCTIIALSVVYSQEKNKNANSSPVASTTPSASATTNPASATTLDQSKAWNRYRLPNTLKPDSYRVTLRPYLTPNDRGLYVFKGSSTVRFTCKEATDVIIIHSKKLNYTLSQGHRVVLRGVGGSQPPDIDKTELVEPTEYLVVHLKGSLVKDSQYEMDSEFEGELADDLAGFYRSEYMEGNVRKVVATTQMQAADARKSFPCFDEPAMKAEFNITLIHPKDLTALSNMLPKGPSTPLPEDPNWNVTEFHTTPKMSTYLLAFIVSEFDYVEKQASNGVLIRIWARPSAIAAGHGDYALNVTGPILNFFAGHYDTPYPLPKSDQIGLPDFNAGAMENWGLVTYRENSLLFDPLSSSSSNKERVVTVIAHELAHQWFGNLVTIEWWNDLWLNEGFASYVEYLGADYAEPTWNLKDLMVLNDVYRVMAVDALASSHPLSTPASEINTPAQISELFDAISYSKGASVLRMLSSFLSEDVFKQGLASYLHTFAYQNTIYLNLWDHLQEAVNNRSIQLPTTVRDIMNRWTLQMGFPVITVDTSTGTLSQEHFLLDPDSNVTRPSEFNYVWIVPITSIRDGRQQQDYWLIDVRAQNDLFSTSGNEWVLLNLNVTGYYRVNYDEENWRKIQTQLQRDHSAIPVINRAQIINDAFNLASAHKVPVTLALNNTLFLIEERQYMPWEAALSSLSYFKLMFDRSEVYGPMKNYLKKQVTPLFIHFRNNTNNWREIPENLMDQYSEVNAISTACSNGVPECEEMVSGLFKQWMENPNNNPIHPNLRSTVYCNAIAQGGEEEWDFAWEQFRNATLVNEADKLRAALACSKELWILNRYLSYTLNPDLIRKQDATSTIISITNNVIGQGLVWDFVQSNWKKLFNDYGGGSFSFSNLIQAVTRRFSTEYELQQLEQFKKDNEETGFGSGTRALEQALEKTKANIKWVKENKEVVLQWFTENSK

For test [4], the system named is U-937. Nature of the test: Antiproliferative activity against human U937 cells after 48 hrs by MTT assay. The test is classed as functional, cell-based. The settings on record: U-937, 48 h. The gist of the method:
(§1)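 Cells grown in RPMI1640 with FBS at 37 °C, 5% CO2; seeded 5000/well, 4 h before adding inhibitor at varied concentrations. After 48 h, 1% MTT added for 4 h, formazan dissolved in DMSO (15 min mixing), OD read at 570 nm. IC50 from three independent experiments, mean values.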
On the technique in general: Formazan colour is commonly taken as a measure of viable cells.

A short description of test [5]: Antiproliferative activity against human ES2 cells after 48 hrs by MTT assay. The test is classed as functional, cell-based. As to conditions: ES-2, 48 h. The gist of the method:
as §1

For `CC(C)C[C@H](NC(=O)Nc1ccccc1)C(=O)NO`, the IC50 in test [1] was 1.15 µM; in test [2], over 100 µM.

Turning to `CC(C)C[C@H](NC(=O)Nc1cccc(F)c1)C(=O)NO`, the IC50 in test [1] was 1.9 µM; in test [2], over 100 µM.

`CC(C)C[C@H](NC(=O)Nc1cccc(Cl)c1)C(=O)NO`: the IC50 in test [1] is 1.66 µM; in test [2] it was over 100 µM.

Consider `CC(C)C[C@H](NC(=O)Nc1cccc(Br)c1)C(=O)NO`, for which the half-maximal inhibitory concentration (IC50) in test [1] was 0.58 µM; in test [2] it was over 100 µM.

`Cc1cccc(NC(=O)N[C@@H](CC(C)C)C(=O)NO)c1`: the IC50 in test [1] was 0.24 µM; in test [2] it was over 100 µM.

Turning to `COc1cccc(NC(=O)N[C@@H](CC(C)C)C(=O)NO)c1`, the IC50 in test [1] is 1.36 µM; in test [2], over 100 µM.

Take `CC(C)C[C@H](NC(=O)Nc1cccc(C(F)(F)F)c1)C(=O)NO`: the values for the IC50 in test [1] and in test [2] were 1.97 µM and over 100 µM, respectively.

As for `CC(C)C[C@H](NC(=O)Nc1cccc(O)c1)C(=O)NO`, the results for the IC50 in test [1] and in test [2] were 1.7 µM and over 100 µM, respectively.

In the case of `CC(C)C[C@H](NC(=O)NCc1ccccc1F)C(=O)NO`, the IC50 in test [1] is 1.38 µM; in test [2], over 100 µM.

Regarding `CC(C)C[C@H](NC(=O)NCc1ccccc1Cl)C(=O)NO`, the results for the IC50 in test [1], in test [2] and in test [3] were 0.22 µM, over 100 µM and 0.65 µM, respectively.

In the case of `CC(C)C[C@H](NC(=O)NCc1ccccc1Br)C(=O)NO`, the IC50 in test [1] is 0.13 µM; in test [2], over 100 µM; in test [3] it was 0.73 µM.

As to `Cc1ccccc1CNC(=O)N[C@@H](CC(C)C)C(=O)NO`, the IC50 in test [1] was 0.9 µM; in test [2] it was over 100 µM.

For `CC(C)C[C@H](NC(=O)NCc1cccc(Cl)c1)C(=O)NO`, the IC50 was 0.35 µM in test [1] and over 100 µM in test [2].

For `Cc1cccc(CNC(=O)N[C@@H](CC(C)C)C(=O)NO)c1`, the IC50 in test [1] was 0.44 µM; in test [2], over 100 µM.

For the compound `CC(C)C[C@H](NC(=O)Nc1ccccc1F)C(=O)NO`, the IC50 in test [1] is 0.52 µM; in test [2], over 100 µM.

As for `CC(C)C[C@H](NC(=O)Nc1ccccc1Cl)C(=O)NO`, the IC50 is 0.093 µM in test [1]; over 100 µM in test [2]; over 1000 µM in test [4]; 615 µM in test [5]; 1.31 µM in test [3].

For `CC(C)C[C@H](NC(=O)Nc1ccccc1Br)C(=O)NO`, the IC50 in test [1] is 0.06 µM; in test [2], over 100 µM; in test [4], over 1000 µM; in test [5] it was 405 µM; in test [3], 0.53 µM.

With `Cc1ccccc1NC(=O)N[C@@H](CC(C)C)C(=O)NO`, the IC50 in test [1] was 0.18 µM; in test [2] it was over 100 µM; in test [3], 0.61 µM.

As for `COc1ccccc1NC(=O)N[C@@H](CC(C)C)C(=O)NO`, the IC50 in test [1] was 0.13 µM; in test [2] it was over 100 µM; in test [4] it was over 1000 µM; in test [5] it was 480 µM; in test [3], 0.7 µM.

Turning to `CC(C)C[C@H](NC(=O)Nc1ccccc1C(F)(F)F)C(=O)NO`, the results for the IC50 in test [1] and in test [2] were 0.79 µM and over 100 µM, respectively.

Take `CC(C)C[C@H](NC(=O)Nc1ccccc1O)C(=O)NO`: the IC50 was 11.9 µM in test [1] and over 100 µM in test [2].

For the compound `CC(C)C[C@H](NC(=O)[C@@H](O)[C@H](N)Cc1ccccc1)C(=O)O` [UBENIMEX], the IC50 in test [2] is over 100 µM; in test [4], over 1000 µM; in test [5], 620 µM.

As a reminder, the IC50 is the concentration that gives 50% inhibition. High values mean weaker potency, low ones greater potency.
